The source made the active and inactive calls. The rule behind the calls is not given here.
Key:
Type in all cases: cell-based
[1] = target: T1, Palmitoleoyl-protein carboxylesterase NOTUM (Homo sapiens, UniProt Q6P988); experiment: Inhibition of NOTUM in human SW620 cells conditioned medium assessed as preservation of Wnt3A activity pretreated for 1 hr followed by Wnt3A producing L-cell addition for 2 hrs and subsequent […]-STF cell addition and measured after 24 hrs by luciferase reporter gene assay
T1 sequence (Q6P988 whole entry): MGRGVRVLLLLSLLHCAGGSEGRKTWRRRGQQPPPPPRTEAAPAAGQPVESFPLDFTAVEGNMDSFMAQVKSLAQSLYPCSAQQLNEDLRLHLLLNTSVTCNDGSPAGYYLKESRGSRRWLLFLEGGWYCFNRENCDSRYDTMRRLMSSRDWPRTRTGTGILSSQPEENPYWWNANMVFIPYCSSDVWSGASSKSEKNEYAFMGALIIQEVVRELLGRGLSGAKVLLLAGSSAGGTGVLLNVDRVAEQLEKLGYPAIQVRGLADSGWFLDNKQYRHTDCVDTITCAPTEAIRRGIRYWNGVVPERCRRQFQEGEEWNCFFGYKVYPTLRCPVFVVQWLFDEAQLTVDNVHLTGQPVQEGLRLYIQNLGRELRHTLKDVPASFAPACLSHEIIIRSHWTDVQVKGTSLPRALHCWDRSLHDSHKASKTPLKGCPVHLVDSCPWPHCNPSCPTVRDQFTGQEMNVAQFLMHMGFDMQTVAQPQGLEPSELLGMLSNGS

[2] = target: T1, Palmitoleoyl-protein carboxylesterase NOTUM; experiment: Inhibition of rhodamine-tagged FP probe binding to NOTUM in human SW620 cells conditioned media pretreated for 30 mins followed by rhodamine-tagged FP probe addition and measured after 30 mins by SDS-PAGE fluorescence analysis
[3] = target: T1, Palmitoleoyl-protein carboxylesterase NOTUM; experiment: Inhibition of NOTUM in human SW620 cells conditioned medium at 10 uM after 1 hr by FP-biotin probe based LC-MS analysis relative to control
Summary of the method: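 SW620 conditioned medium was treated with compound (0.5 or 10 μM) or DMSO for 1 h at 37 °C. Peptides were labeled with light (compound) or heavy (DMSO) formaldehyde, combined and analyzed by MS. Values are light/heavy median peptide ratios from two independent experiments, ±SEM.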

[4] = target: T2, Monoacylglycerol lipase ABHD6 (Homo sapiens) (UniProt Q9BV23); experiment: Inhibition of ABHD6 in human SW620 cells at 10 uM after 2 hrs by FP-biotin probe based LC-MS analysis
T2 sequence (whole entry): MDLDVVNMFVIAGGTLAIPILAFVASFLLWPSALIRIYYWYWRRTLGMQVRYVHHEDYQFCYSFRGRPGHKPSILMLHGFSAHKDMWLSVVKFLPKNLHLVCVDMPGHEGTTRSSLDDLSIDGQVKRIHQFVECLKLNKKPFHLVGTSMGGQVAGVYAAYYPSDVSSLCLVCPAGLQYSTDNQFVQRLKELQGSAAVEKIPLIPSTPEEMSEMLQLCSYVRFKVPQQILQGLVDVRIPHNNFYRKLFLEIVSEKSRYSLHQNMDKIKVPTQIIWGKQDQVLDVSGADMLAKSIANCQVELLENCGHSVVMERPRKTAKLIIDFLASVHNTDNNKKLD

[5] = target: T1, Palmitoleoyl-protein carboxylesterase NOTUM; experiment: Inhibition of rhodamine-tagged FP probe binding to NOTUM in human SW620 cells conditioned medium at 0.01 to 1 uM pretreated for 30 mins followed by rhodamine-tagged FP probe addition and measured after 30 mins by SDS-PAGE fluorescence analysis; conditions: 0.5 h
[6] = target: T1, Palmitoleoyl-protein carboxylesterase NOTUM; experiment: Inhibition of NOTUM in human SW620 cells conditioned medium at 0.01 to 1 uM measured after 30 mins by rhodamine-azide reporter tagged based SDS-PAGE fluorescence analysis; conditions: 0.5 h
Summary of the method: (§1)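 Alkyne probe analogue was added to SW620 conditioned medium or cellular lysate for 30 min at 37 °C. Samples were clicked to a rhodamine-azide tag by copper-mediated azide–alkyne cycloaddition, then read by SDS-PAGE and in-gel fluorescence.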

[7] = target: T2, Monoacylglycerol lipase ABHD6 (Homo sapiens); experiment: Inhibition of rhodamine-tagged FP probe binding to ABHD6 in human SW620 cells at 0.1 uM pretreated for 30 mins followed by rhodamine-tagged FP probe addition and measured after 30 mins by SDS-PAGE fluorescence analysis
[8] = target: T2, Monoacylglycerol lipase ABHD6 (Homo sapiens); experiment: Inhibition of ABHD6 in human SW620 cells at 0.1 uM after 30 mins by rhodamine-azide reporter tagged based SDS-PAGE fluorescence analysis; summary of the method: as §1
[9] = target: T1, Palmitoleoyl-protein carboxylesterase NOTUM; experiment: Inhibition of rhodamine-tagged FP probe binding to NOTUM in human SW620 cells conditioned media at 0.1 to 3 uM pretreated for 30 mins followed by rhodamine-tagged FP probe addition and measured after 30 mins by SDS-PAGE fluorescence analysis; conditions: 0.5 h
[10] = target: T3, Palmitoyl-protein thioesterase 1 (Homo sapiens) (UniProt P50897); experiment: Inhibition of ABC45 probe binding to PPT1 in human SW620 cells at 0.1 to 10 uM pretreated for 2 hrs followed by ABC45 probe addition and measured after 30 mins by rhodamine-azide reporter tagged based SDS-PAGE fluorescence analysis
T3 sequence (whole entry): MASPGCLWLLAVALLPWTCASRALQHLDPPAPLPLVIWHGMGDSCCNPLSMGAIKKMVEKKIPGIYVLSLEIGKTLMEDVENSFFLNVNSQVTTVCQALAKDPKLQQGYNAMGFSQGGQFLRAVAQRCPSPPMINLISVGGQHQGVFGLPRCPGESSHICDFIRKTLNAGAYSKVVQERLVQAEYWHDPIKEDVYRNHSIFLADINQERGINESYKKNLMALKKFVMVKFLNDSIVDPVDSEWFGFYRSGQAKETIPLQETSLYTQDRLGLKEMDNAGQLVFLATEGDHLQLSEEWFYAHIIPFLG
Summary of the method: (§2)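 SW620 cells were treated in situ with compound at the stated concentrations for 2 h at 37 °C. Soluble and membrane proteomes were then labeled with the PPT1-directed probe ABC45 or FP-Rh. Competition was read by SDS-PAGE and in-gel fluorescence scanning.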

[11] = target: T1, Palmitoleoyl-protein carboxylesterase NOTUM; experiment: Inhibition of rhodamine-tagged FP probe binding to recombinant human C-terminal FLAG-tagged NOTUM expressed in HEK293T cells pretreated for 30 mins followed by rhodamine-tagged FP probe addition and measured after 30 mins by SDS-PAGE fluorescence analysis
[12] = target: T2, Monoacylglycerol lipase ABHD6 (Homo sapiens); experiment: Inhibition of rhodamine-tagged FP probe binding to ABHD6 in human SW620 cells at 0.1 to 10 uM pretreated for 2 hrs followed by rhodamine-tagged FP probe addition and measured after 30 mins by SDS-PAGE fluorescence analysis; summary of the method: as §2

Row | IC50 [2] | inhibition (INH) [9] | inhibition [10] | Structure (SMILES) | other results
1 | 200 nM | Active | – | COc1ccc(N2CCN(C(=O)ON3C(=O)C4CN(Cc5ccccc5Cl)CCN4C3=O)CC2)cc1 (centres undefined) | –
2 | > 10000 nM | Not Active | – | COc1ccc(N2CCN(C(=O)ON3C(=O)C4CN(Cc5cccc(Cl)c5)CCN4C3=O)CC2)cc1 (centres undefined) | –

Second part, the compound before the results:

Row | Structure (SMILES) | IC50 [2] | inhibition (INH) [9] | inhibition [10] | other results
3 | O=C(c1ccc(Cl)cc1)N1CCN2C(=O)N(OC(=O)N3CCOc4ccccc43)C(=O)C2C1 (centres undefined) | > 10000 nM | – | – | IC50 [1]: > 5000 nM; inhibition (INH) [3]: Not Active; inhibition [4]: Active
4 | C#CCN1CCN(C(=O)ON2C(=O)C3CN(Cc4ccc(Cl)cc4)CCN3C2=O)c2ccccc21 (centres undefined) | – | – | – | inhibition (INH) [5]: Active; inhibition (INH) [6]: Active; inhibition [7]: inactive; inhibition [8]: inactive
5 | O=C1C2CN(Cc3ccc(Cl)cc3)CCN2C(=O)N1OC(=O)N1CCOc2ccccc21 (centres undefined) | – | – | inactive | –
6 | O=C1C2CN(Cc3ccc(Oc4ccccc4)nc3)CCN2C(=O)N1OC(=O)N1CCOc2ccccc21 (centres undefined) | – | – | inactive | IC50 [11]: 1510 nM
7 | COc1ccc(N2CCN(C(=O)ON3C(=O)C4CN(Cc5ccc(Cl)cc5)CCN4C3=O)CC2)cc1 (centres undefined) | 290 nM | Active | Active | inhibition [12]: Active

From ChEMBL document CHEMBL4145632, “Selective Irreversible Inhibitors of the Wnt-Deacylating Enzyme NOTUM Developed by Activity-Based Protein Profiling” (ACS Med Chem Lett, 2018)
